# In PubChem BioAssay:
# Unmarked numbers belong to inactive results. Calls of active or inactive are those of the source.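 How the source made its calls, unless noted: active means inhibition at or above 50% relative to wild type and mutant plate controls; inactive means inhibition below 50%.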
# Test: inhibitors of larval lipid processing in zebrafish, primary screen, whole organism, PED6 fluorescence, gall bladder and intestine (AID 686;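 active means a full or partial loss of lipid-probe fluorescence in the fish gall bladder, intestine or both, judged by eye; inactive means no fluorescence loss, or compound toxic to the fish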;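 further: larvae 5 to 7 days old with five fish per well; signal comes from phospholipase A2 cleavage of quenched PED6 carried via bile; overnight exposure to compound and PED6 before scoring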)
# Details: Zebrafish larvae PED6 lipid processing, fluorescence scoring; screened at 20 µM (by protocol)
# How it was run: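 Test system – live zebrafish larvae aged 5-7 days, whole organism · Buffer or medium – E3 fish medium · Reagent – quenched phospholipase substrate PED6, 100 nM final, ingested by larvae · Doses – 20 µM single dose · Incubation – overnight compound and PED6 incubation · Technique – visual fluorescence microscopy scoring of gall bladder, gut · Read-out basis – visual per-well fluorescence inhibition score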
row,Compound,outcome
1,Cc1cc(C)n(C(=O)CNC(=O)C2COc3ccccc3O2)n1 (stereo not given),inactive
2,CCCCOc1ccccc1C(=O)NCCCC(=O)O,active; weak signal in gallbladder and intestine
3,OCCNc1ncnc2c1c(-c1ccccc1)c(-c1ccccc1)n2Cc1ccco1,inactive
4,COc1ccc(CCn2c(=N)c(C#N)cc3c(=O)n4ccccc4nc32)cc1,inactive
5,Cc1nc2ccccc2cc1O,inactive
6,COC(=O)CNC(=O)c1c(C)cc(=O)oc1C,inactive
7,Cc1c(NC(=O)c2ccc(=O)oc2)c(=O)n(-c2ccccc2)n1C,inactive
8,Cc1ccc(C(=O)/C=C/Nc2cccc(O)c2)cc1,inactive
9,CCn1nc(NC(=O)c2cccnc2)c2cc3ccccc3nc21,inactive
10,Cc1ccc(/C=N/n2nnnc2N)o1,inactive
11,Cc1ccc2[nH]c3c(N4CCOCC4)ncnc3c2c1,inactive
12,O=C(Nc1ccccn1)NC(C(F)(F)F)C(F)(F)F,inactive
13,CC(=O)c1c(OCC(=O)O)ccc2c(C)cc(=O)oc12,inactive
14,O=C(NC1CCS(=O)(=O)C1)c1c(NC(=O)C2COc3ccccc3O2)sc2c1CCCC2 (stereo not given),inactive
15,Cc1cc(O)c(C(C)C)cc1N=C1CSC(=O)N1,inactive
16,O=C1C2ON(c3ccccc3)C(c3cccnc3)C2C(=O)N1c1ccccc1 (stereo not given),inactive
17,COc1ccccc1N=Cc1nc(-c2ccccc2)oc1OC(C)=O,inactive
18,Fc1ccc(-c2cnc[nH]2)cc1,inactive
19,Nn1c(SCC(=O)Nc2ccc3c(c2)OCCO3)nnc1C(F)(F)F,inactive
20,CN(C)/C=C1\N=C(c2ccc(Cl)cc2Cl)OC1=O,inactive
21,CCOc1ccccc1N1CCN(c2nc3ccccc3nc2C(C#N)C(=O)OC)CC1 (stereo not given),inactive

# Test: inhibitors of Chlamydomonas gravitaxis, primary screen, whole organism, Chlamydomonas reinhardtii, WT vs cilia-less mutant, absorbance, 96-well (AID 463189);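 further: 0% = wild type cc124 cells in DMSO and 100% = ciliumless bld1 mutant cells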
# Details: OD600 absorbance, 2 days, at 10 µM, hits give high values
row,Compound,inhibition
1,COC(=O)C(NC(C)=O)(Nc1ccccn1)C(F)(F)F (stereo not given),-7.72%
2,CCOC(=O)c1ccc2nc(NC(NC(C)=O)(C(=O)OC)C(F)(F)F)sc2c1 (stereo not given),-10.3%
3,Cc1nc2sc(C#N)c(N)c2c2c1CCCC2,3.68%
4,COCc1cc(=O)[nH]c(Nc2nc3ccccc3o2)n1,4.61%
5,Cc1c(O)c(CN2CCCCC2)cc2c3c(c(=O)oc12)CCC3,1.32%
6,O=C(C1CC1(c1ccccc1)c1ccccc1)N1CCOCC1 (stereo not given),35%
7,Cn1c(=O)[nH]c(=O)c2c1nc(N(CCO)Cc1ccccc1)n2Cc1ccccc1Cl,31.2%
8,CC1(C)CNC(=O)c2sc(N3CCOCC3)nc2C1,0.902%
9,CCOC(=O)CNC(=O)Nc1ccccc1C(=O)OC,-5.32%
10,CC(=O)C1=C(O)C(=O)N(c2ccc(C(=O)O)cc2)C1c1ccccc1 (stereo not given),-2.45%
11,Cn1c(=O)n(Cc2ccccc2)c(=O)c2c1nc(NCC1CCCO1)n2Cc1ccccc1 (stereo not given),-18.5%
12,c1ccc(CN2CCN(c3ncnc4c3[nH]c3ccccc34)CC2)cc1,21.2%
13,Cc1nnc2n(-c3ccccc3)c(=O)c3c4c(sc3n12)CCCC4,24.9%
14,COc1ccc2c(c1)n([O-])c1c([n+]2=O)CCC1,-9.94%
15,Cc1cc2c(c(=O)o1)C(Cc1ccccc1)C(C#N)=C(N)O2 (stereo not given),9.12%
16,c1ccc2c(c1)[nH]c1c(N3CCC4(CC3)OCCO4)ncnc12,-1.55%
17,CCOC(=O)c1ccc(N=Cc2nc(-c3ccccc3)oc2OC(C)=O)cc1,23.8%
18,CCN1CCc2c(C#N)c(N3CCCCC3)nc(NCc3ccccc3)c2C1,23.7%
19,Cc1cc(C)n(C(=O)CNC(=O)C2COc3ccccc3O2)n1 (stereo not given),15.9%
20,CCCCOc1ccccc1C(=O)NCCCC(=O)O,20.4%

row,Compound,inhibition
1,OCCNc1ncnc2c1c(-c1ccccc1)c(-c1ccccc1)n2Cc1ccco1,46.8%
2,COc1ccc(CCn2c(=N)c(C#N)cc3c(=O)n4ccccc4nc32)cc1,32.6%
3,Cc1nc2ccccc2cc1O,53.3% (active)
4,COC(=O)CNC(=O)c1c(C)cc(=O)oc1C,28.5%
5,Cc1c(NC(=O)c2ccc(=O)oc2)c(=O)n(-c2ccccc2)n1C,23.3%
6,Cc1ccc(C(=O)/C=C/Nc2cccc(O)c2)cc1,37.3%
7,CCn1nc(NC(=O)c2cccnc2)c2cc3ccccc3nc21,3.52%
8,Cc1ccc(/C=N/n2nnnc2N)o1,5.51%
9,Cc1ccc2[nH]c3c(N4CCOCC4)ncnc3c2c1,-1.47%
10,O=C(Nc1ccccn1)NC(C(F)(F)F)C(F)(F)F,12.6%
11,CC(=O)c1c(OCC(=O)O)ccc2c(C)cc(=O)oc12,19.8%
12,O=C(NC1CCS(=O)(=O)C1)c1c(NC(=O)C2COc3ccccc3O2)sc2c1CCCC2 (stereo not given),30.5%
13,Cc1cc(O)c(C(C)C)cc1N=C1CSC(=O)N1,-20%
14,O=C1C2ON(c3ccccc3)C(c3cccnc3)C2C(=O)N1c1ccccc1 (stereo not given),-4.82%
15,COc1ccccc1N=Cc1nc(-c2ccccc2)oc1OC(C)=O,23%
16,Fc1ccc(-c2cnc[nH]2)cc1,-0.515%
17,Nn1c(SCC(=O)Nc2ccc3c(c2)OCCO3)nnc1C(F)(F)F,11.3%
18,CN(C)/C=C1\N=C(c2ccc(Cl)cc2Cl)OC1=O,40.7%
19,CCOc1ccccc1N1CCN(c2nc3ccccc3nc2C(C#N)C(=O)OC)CC1 (stereo not given),-13.8%
